Assay results: ChEMBL document CHEMBL4339192, “De Novo Designed Amphipathic α-Helical Antimicrobial Peptides Incorporating Dab and Dap Residues on the Polar Face To Treat the Gram-Negative Pathogen, Acinetobacter baumannii” (J Med Chem, 2019)
Where a SMILES comes first, the peptide text is derived from it. Bridges are numbered along the chain shown (N, C = ends). [ ]: non-standard residue; d: D form. The star is where a group is joined. dOrn = NCCC[C@@H](N)C(=O)O; X1 = CC[C@H](C)CCCCC(=O)*; Dab = NCC[C@H](N)C(=O)O

Experiments:
Format in all cases: functional
[1] = test system: Acinetobacter baumannii; assay: Antibacterial activity against polymyxin B/colistin-resistant Acinetobacter baumannii M89949 measured after 24 hrs by microtiter dilution method; conditions: M89949, 24 h
Method in brief: (§1)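 Broth microdilution in Mueller-Hinton (MH) medium. […] Plates were incubated 24 h at 37 °C. MIC was the lowest peptide concentration that inhibited growth, based on three sets of replicates.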

[2] = test system: Acinetobacter baumannii; assay: Antibacterial activity against polymyxin B/colistin-resistant Acinetobacter baumannii M89952 measured after 24 hrs by microtiter dilution method; conditions: M89952, 24 h; method in brief: as §1
[3] = test system: Acinetobacter baumannii; assay: Antibacterial activity against polymyxin B/colistin-resistant Acinetobacter baumannii M89941 measured after 24 hrs by microtiter dilution method; conditions: M89941, 24 h; method in brief: as §1
[4] = test system: Acinetobacter baumannii; assay: Antibacterial activity against polymyxin B/colistin-resistant Acinetobacter baumannii M89963 measured after 24 hrs by microtiter dilution method; conditions: M89963, 24 h; method in brief: as §1
[5] = test system: Acinetobacter baumannii; assay: Antibacterial activity against polymyxin B/colistin-resistant Acinetobacter baumannii M89951 measured after 24 hrs by microtiter dilution method; conditions: M89951, 24 h; method in brief: as §1
[6] = test system: Acinetobacter baumannii; assay: Antibacterial activity against polymyxin B/colistin-resistant Acinetobacter baumannii M89953 measured after 24 hrs by microtiter dilution method; conditions: M89953, 24 h; method in brief: as §1
[7] = test system: Acinetobacter baumannii; assay: Antibacterial activity against polymyxin B/colistin-resistant Acinetobacter baumannii M89955 measured after 24 hrs by microtiter dilution method; conditions: M89955, 24 h; method in brief: as §1
[8] = test system: Acinetobacter baumannii; assay: Antibacterial activity against Acinetobacter baumannii isolate 1007660 measured after 24 hrs by microtiter dilution method; conditions: isolate 1007660, 24 h; method in brief: as §1
[9] = test system: Acinetobacter baumannii; assay: Antibacterial activity against Acinetobacter baumannii isolate 963618 measured after 24 hrs by microtiter dilution method; conditions: isolate 963618, 24 h; method in brief: as §1
[10] = test system: Acinetobacter baumannii; assay: Antibacterial activity against Acinetobacter baumannii isolate 1001611 measured after 24 hrs by microtiter dilution method; conditions: isolate 1001611, 24 h; method in brief: as §1
[11] = test system: Acinetobacter baumannii; assay: Antibacterial activity against Acinetobacter baumannii isolate 1021371 measured after 24 hrs by microtiter dilution method; conditions: isolate 1021371, 24 h; method in brief: as §1
[12] = test system: Acinetobacter baumannii; assay: Antibacterial activity against Acinetobacter baumannii 649 measured after 24 hrs by microtiter dilution method; conditions: Acinetobacter baumannii, 649, 24 h; method in brief: as §1
[13] = test system: Acinetobacter baumannii; assay: Antibacterial activity against Acinetobacter baumannii isolate 1018887 measured after 24 hrs by microtiter dilution method; conditions: isolate 1018887, 24 h; method in brief: as §1
[14] = test system: Acinetobacter baumannii; assay: Antibacterial activity against Acinetobacter baumannii isolate 964304 measured after 24 hrs by microtiter dilution method; conditions: isolate 964304, 24 h; method in brief: as §1
[15] = test system: Acinetobacter baumannii; assay: Antibacterial activity against Acinetobacter baumannii isolate 1010245 measured after 24 hrs by microtiter dilution method; conditions: isolate 1010245, 24 h; method in brief: as §1
[16] = test system: Acinetobacter baumannii; assay: Antibacterial activity against Acinetobacter baumannii isolate 1017395 measured after 24 hrs by microtiter dilution method; conditions: isolate 1017395, 24 h; method in brief: as §1
[17] = test system: Acinetobacter baumannii; assay: Antibacterial activity against Acinetobacter baumannii isolate 1035794 measured after 24 hrs by microtiter dilution method; conditions: isolate 1035794, 24 h; method in brief: as §1
[18] = test system: Acinetobacter baumannii; assay: Antibacterial activity against Acinetobacter baumannii isolate 9383370 measured after 24 hrs by microtiter dilution method; conditions: isolate 9383370, 24 h; method in brief: as §1
[19] = test system: Acinetobacter baumannii; assay: Antibacterial activity against Acinetobacter baumannii isolate 1010282 measured after 24 hrs by microtiter dilution method; conditions: isolate 1010282, 24 h; method in brief: as §1
[20] = test system: Acinetobacter baumannii; assay: Antibacterial activity against Acinetobacter baumannii isolate 961997 measured after 24 hrs by microtiter dilution method; conditions: isolate 961997, 24 h; method in brief: as §1
[21] = test system: Acinetobacter baumannii; assay: Antibacterial activity against Acinetobacter baumannii isolate 981650 measured after 24 hrs by microtiter dilution method; conditions: isolate 981650, 24 h; method in brief: as §1
[22] = test system: Acinetobacter baumannii; assay: Antibacterial activity against Acinetobacter baumannii isolate 1002956 measured after 24 hrs by microtiter dilution method; conditions: isolate 1002956, 24 h; method in brief: as §1
[23] = test system: Acinetobacter baumannii; assay: Antibacterial activity against Acinetobacter baumannii isolate 968886 measured after 24 hrs by microtiter dilution method; conditions: isolate 968886, 24 h; method in brief: as §1
[24] = test system: Acinetobacter baumannii; assay: Antibacterial activity against Acinetobacter baumannii isolate 977751 measured after 24 hrs by microtiter dilution method; conditions: isolate 977751, 24 h; method in brief: as §1
[25] = test system: Acinetobacter baumannii; assay: Antibacterial activity against Acinetobacter baumannii isolate 1035166 measured after 24 hrs by microtiter dilution method; conditions: isolate 1035166, 24 h; method in brief: as §1
[26] = test system: Acinetobacter baumannii; assay: Antibacterial activity against Acinetobacter baumannii isolate 965463 measured after 24 hrs by microtiter dilution method; conditions: isolate 965463, 24 h; method in brief: as §1
[27] = test system: Acinetobacter baumannii; assay: Antibacterial activity against Acinetobacter baumannii isolate 952654 measured after 24 hrs by microtiter dilution method; conditions: isolate 952654, 24 h; method in brief: as §1
[28] = test system: Acinetobacter baumannii; assay: Antibacterial activity against Acinetobacter baumannii isolate 963659 measured after 24 hrs by microtiter dilution method; conditions: isolate 963659, 24 h; method in brief: as §1
[29] = test system: Acinetobacter baumannii; assay: Antibacterial activity against Acinetobacter baumannii 649 measured after 24 hrs in presence of 25% human serum by microtiter dilution method; conditions: Acinetobacter baumannii, 649, 24 h
Method in brief: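 Blood strain 649 was tested by MH broth microdilution with and without 25% (v/v) human serum added to the medium. The test used a final inoculum of 5 × 10^5 cfu/mL and incubation at 37 °C. The ratio is the MIC in serum over the MIC in MH alone.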

Measured: MIC

CC[C@H](C)CCCCC(=O)N[C@@H](CCN)C(=O)N[C@H](C(=O)N[C@@H](CCN)C(=O)N[C@H]1CCNC(=O)[C@H]([C@@H](C)O)NC(=O)[C@H](CCN)NC(=O)[C@H](CCN)NC(=O)[C@H](CC(C)C)NC(=O)[C@@H](Cc2ccccc2)NC(=O)[C@H](CCN)NC1=O)[C@@H](C)O (X1-[Dab]T[Dab][Dab][Dab][dF]L[Dab][Dab]T; lactam 4-C)
> 25 µM: [1] | [2] | [3] | [4] | [5] | [6] | [7]

CC(=O)N[C@H](CCCCN)C(=O)N[C@H](CC(C)C)C(=O)N[C@H](CCCN)C(=O)N[C@H](CO)C(=O)N[C@H](CC(C)C)C(=O)N[C@H](CC(C)C)C(=O)N[C@H](CCCN)C(=O)N[C@@H](C(=O)N[C@H](CC(C)C)C(=O)N[C@H](CO)C(=O)N[C@H](CCCN)C(=O)N[C@H](C)C(=O)N[C@H](C)C(=O)N[C@H](C)C(=O)N[C@H](C)C(=O)N[C@H](C)C(=O)N[C@H](CC(C)C)C(=O)N[C@H](CCCN)C(=O)N[C@@H](C(=O)N[C@H](CC(C)C)C(=O)N[C@H](CC(C)C)C(=O)N[C@H](CCCN)C(=O)N[C@H](C)C(=O)N[C@H](CC(C)C)C(=O)N[C@H](CO)C(=O)N[C@H](CCCN)C(N)=O)[C@H](C)O)[C@H](C)O (Ac-[dK][dL][dOrn][dS][dL][dL][dOrn][dT][dL][dS][dOrn][dA][dA][dA][dA][dA][dL][dOrn][dT][dL][dL][dOrn][dA][dL][dS][dOrn]-NH2)
6 µM: [24]
0.7 µM: [28]
3 µM: [13] | [16] | [17] | [18] | [23] | [26]
2.9 µM: [1] | [3] | [4]
not listed: [7] | [29]
1.5 µM: all other assays above

CC(=O)N[C@H](CCCCN)C(=O)N[C@H](CC(C)C)C(=O)N[C@H](CCCNC(=N)N)C(=O)N[C@H](CO)C(=O)N[C@H](CC(C)C)C(=O)N[C@H](CC(C)C)C(=O)N[C@H](CCCNC(=N)N)C(=O)N[C@@H](C(=O)N[C@H](CC(C)C)C(=O)N[C@H](CO)C(=O)N[C@H](CCCNC(=N)N)C(=O)N[C@H](C)C(=O)N[C@H](CCCCN)C(=O)N[C@H](C)C(=O)N[C@H](C)C(=O)N[C@H](CCCCN)C(=O)N[C@H](CC(C)C)C(=O)N[C@H](CCCNC(=N)N)C(=O)N[C@@H](C(=O)N[C@H](CC(C)C)C(=O)N[C@H](CC(C)C)C(=O)N[C@H](CCCNC(=N)N)C(=O)N[C@H](C)C(=O)N[C@H](CC(C)C)C(=O)N[C@H](CO)C(=O)N[C@H](CCCNC(=N)N)C(N)=O)[C@H](C)O)[C@H](C)O (Ac-[dK][dL][dR][dS][dL][dL][dR][dT][dL][dS][dR][dA][dK][dA][dA][dK][dL][dR][dT][dL][dL][dR][dA][dL][dS][dR]-NH2)
0.7 µM: [2] | [12] | [5] | [6] | [7]
1.3 µM: [29] | [3]
